In ChEMBL document CHEMBL4038311, “An Ursolic Acid Derived Small Molecule Triggers Cancer Cell Death through Hyperstimulation of Macropinocytosis” (J Med Chem, 2017):
Activity calls are given as the source filed them. No cut-off for these calls is given here.

How the values were obtained:
SK-N-MC [1] = experiment: Anticancer activity against human SK-N-MC cells assessed as cell viability at 20 uM after 48 hrs by CCK8 assay relative to control; format: functional; conditions: read-out: Activity
Procedure, shortened: (§1)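 Cells (5000/well, pre-incubated overnight) exposed to 20 µM for 48 h. CCK-8 absorbance read at 450 nm. Viability given as percent of vehicle (DMSO) control, mean ± SD. Six parallel wells per condition, at least three independent repeats.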

MCF7 [2] = experiment: Anticancer activity against human MCF7 cells assessed as vacuole formation at 20 uM after 24 hrs by phase contrast microscopic analysis; format: functional, cell-based
HeLa [3] = experiment: Anticancer activity against human HeLa cells assessed as cell viability at 20 uM after 48 hrs by CCK8 assay relative to control; format: functional; conditions: read-out: Activity; procedure, shortened: as §1
HeLa [4] = experiment: Anticancer activity against human HeLa cells assessed as vacuole formation at 20 uM after 24 hrs by phase contrast microscopic analysis; format: functional, cell-based
HT-1080 [5] = experiment: Anticancer activity against human HT1080 cells assessed as vacuole formation at 20 uM after 24 hrs by phase contrast microscopic analysis; format: functional, cell-based
HepG2 [6] = experiment: Anticancer activity against human HepG2 cells assessed as vacuole formation at 20 uM after 24 hrs by phase contrast microscopic analysis; format: functional, cell-based
MCF7 [7] = experiment: Anticancer activity against human MCF7 cells assessed as cell viability at 20 uM after 48 hrs by CCK8 assay relative to control; format: functional; conditions: MCF7, 48 h, read-out: Activity; procedure, shortened: as §1
HepG2 [8] = experiment: Anticancer activity against human HepG2 cells assessed as cell viability at 20 uM after 48 hrs by CCK8 assay relative to control; format: functional; conditions: HepG2, 48 h, read-out: Activity; procedure, shortened: as §1
HT-1080 [9] = experiment: Anticancer activity against human HT1080 cells assessed as cell viability at 20 uM after 48 hrs by CCK8 assay relative to control; format: functional; conditions: HT-1080, 48 h, read-out: Activity; procedure, shortened: as §1
SK-N-MC [10] = experiment: Anticancer activity against human SK-N-MC cells assessed as vacuole formation at 20 uM after 24 hrs by phase contrast microscopic analysis; format: functional, cell-based
HeLa [11] = experiment: Induction of apoptosis in human HeLa cells assessed as increase in cleaved PARP1 levels at 100 nM after 24 to 48 hrs by Western blot analysis; format: functional, cell-based
HeLa [12] = experiment: Induction of apoptosis in human HeLa cells assessed as increase in cleaved caspase-3 levels at 100 nM after 24 to 48 hrs by Western blot analysis; format: functional, cell-based
HeLa [13] = experiment: Anticancer activity against human HeLa cells assessed as decrease in cell viability at 100 nM preincubated cells with Z-VAD-FMK for 1 hr followed by compound addition measured after 48 hrs by CCK8 assay; format: functional, cell-based

SMILES	viability at 20 µM (SK-N-MC [1]) [%]	Activity (MCF7 [2])	viability at 20 µM (HeLa [3]) [%]	Activity (HeLa [4])	Activity (HT-1080 [5])	Activity (HepG2 [6])	viability at 20 µM (MCF7 [7]) [%]	viability at 20 µM (HepG2 [8]) [%]	viability at 20 µM (HT-1080 [9]) [%]	Activity (SK-N-MC [10])	Activity (HeLa [11])	Activity (HeLa [12])	Activity (HeLa [13])
C[C@H]1[C@H](C)CC[C@]2(C(=O)O)CC[C@]3(C)C(=CC[C@@H]4[C@@]5(C)CC[C@H](O)C(C)(C)[C@@H]5CC[C@]43C)[C@H]12 [URSOLIC ACID]	67.2	inactive	43.3	inactive	inactive	inactive	57.6	34.1	39.4	inactive	–	–	–
C[C@H]1[C@H](C)CC[C@]2(C(=O)O)CC[C@]3(C)C(=CC[C@@H]4[C@@]5(C)Cc6cnn(-c7cccc(F)c7)c6C(C)(C)[C@@H]5CC[C@]43C)[C@H]12	24.6	inactive	33.3	inactive	inactive	inactive	46.6	29.5	33.5	inactive	–	–	–
CC(=O)O[C@H]1C(=O)[C@@]2(C)[C@H]([C@H](OC(=O)c3ccccc3)[C@]3(O)C[C@H](OC(=O)[C@H](O)[C@@H](NC(=O)c4ccccc4)c4ccccc4)C(C)=C1C3(C)C)[C@]1(OC(C)=O)CO[C@@H]1C[C@@H]2O	–	–	–	–	–	–	–	–	–	–	Active	Active	inactive
C[C@H]1[C@H](C)CC[C@]2(C(=O)O)CC[C@]3(C)C(=CC[C@@H]4[C@@]5(C)Cc6cnn(-c7ccc(F)cc7)c6C(C)(C)[C@@H]5CC[C@]43C)[C@H]12	39.4	Active	24.4	Active	Active	Active	34.3	58.6	27.3	Active	–	–	–
C[C@H]1[C@H](C)CC[C@]2(C(=O)O)CC[C@]3(C)C(=CC[C@@H]4[C@@]5(C)Cc6cnn(-c7ccncc7)c6C(C)(C)[C@@H]5CC[C@]43C)[C@H]12	79.9	inactive	54.2	inactive	inactive	inactive	39.7	56.8	30.9	inactive	–	–	–
C[C@H]1[C@H](C)CC[C@]2(C(=O)O)CC[C@]3(C)C(=CC[C@@H]4[C@@]5(C)Cc6cnn(CCO)c6C(C)(C)[C@@H]5CC[C@]43C)[C@H]12	63.3	inactive	47	inactive	inactive	inactive	40.5	57	39	inactive	–	–	–
C[C@H]1[C@H](C)CC[C@]2(C(=O)O)CC[C@]3(C)C(=CC[C@@H]4[C@@]5(C)Cc6c(C(F)(F)F)nn(C)c6C(C)(C)[C@@H]5CC[C@]43C)[C@H]12	67.4	Active	44.9	Active	Active	Active	47.6	46	35.8	Active	–	–	–
C[C@H]1[C@H](C)CC[C@]2(C(=O)O)CC[C@]3(C)C(=CC[C@@H]4[C@@]5(C)Cc6cnn(C)c6C(C)(C)[C@@H]5CC[C@]43C)[C@H]12	67.4	Active	44.9	Active	Active	Active	47.6	46	35.8	Active	–	–	–
C[C@H]1[C@H](C)CC[C@]2(C(=O)O)CC[C@]3(C)C(=CC[C@@H]4[C@@]5(C)Cc6cnn(-c7ccccc7)c6C(C)(C)[C@@H]5CC[C@]43C)[C@H]12	57.4	inactive	40.9	inactive	inactive	inactive	46.5	60.1	38.7	inactive	–	–	–
CCOC(=O)Cn1ncc2c1C(C)(C)[C@@H]1CC[C@]3(C)[C@H](CC=C4[C@@H]5[C@@H](C)[C@H](C)CC[C@]5(C(=O)O)CC[C@]43C)[C@@]1(C)C2	66.6	inactive	44.2	inactive	inactive	inactive	28.9	43.7	55.2	inactive	–	–	–
C[C@H]1[C@H](C)CC[C@]2(C(=O)O)CC[C@]3(C)C(=CC[C@@H]4[C@@]5(C)Cc6cnn(CC7CC7)c6C(C)(C)[C@@H]5CC[C@]43C)[C@H]12	33.9	inactive	19.9	inactive	inactive	inactive	33.4	33.9	23.5	inactive	–	–	–
C[C@H]1[C@H](C)CC[C@]2(C(=O)O)CC[C@]3(C)C(=CC[C@@H]4[C@@]5(C)Cc6cnn(-c7cccc(C#N)c7)c6C(C)(C)[C@@H]5CC[C@]43C)[C@H]12	31	Active	37.3	Active	Active	Active	28.1	29.3	37.5	Active	–	–	–
C[C@H]1[C@H](C)CC[C@]2(C(=O)O)CC[C@]3(C)C(=CC[C@@H]4[C@@]5(C)Cc6cnn(C7CCCC7)c6C(C)(C)[C@@H]5CC[C@]43C)[C@H]12	31.4	Active	30.8	Active	Active	Active	36.2	44.6	27.9	Active	–	–	–
